Compound activity deposited in PubChem by several laboratories.
EP2 modulator: EP2 receptor modulators, cAMP readout, primary screen, cell-based, HTRF cAMP, PGE2 stimulation; Prostaglandin E2 receptor EP2 subtype (Homo sapiens), P43116; EP2-expressing cells, cAMP HTRF FRET, PGE2 co-stimulation; induction, % at 25 µM; 260,000 compounds, 0.83% hits; AID 940, 2007;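 active means compounds whose cAMP rise, as percent of the full-agonist control response, exceeds 60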;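 further: rat C6 glioma line stably carrying human EP2 under a CMV promoter; the protocol text gives 20 µM as final concentration; 100% = response of wells given 1 µM PGE2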
Target sequence (P43116 whole entry, looked up): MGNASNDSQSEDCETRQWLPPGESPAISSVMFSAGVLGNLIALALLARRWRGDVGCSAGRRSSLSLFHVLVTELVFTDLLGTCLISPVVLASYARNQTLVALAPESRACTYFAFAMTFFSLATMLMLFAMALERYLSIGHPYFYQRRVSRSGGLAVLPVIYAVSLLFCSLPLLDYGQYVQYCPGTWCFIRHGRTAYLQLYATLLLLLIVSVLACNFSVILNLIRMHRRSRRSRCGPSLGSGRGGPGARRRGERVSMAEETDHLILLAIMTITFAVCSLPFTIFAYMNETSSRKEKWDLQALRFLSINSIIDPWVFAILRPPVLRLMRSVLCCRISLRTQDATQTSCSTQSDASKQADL
PfG6PD inh: PfG6PD enzyme inhibitors, primary screen, biochemical, fluorescence intensity, uHTS | glucose-6-phosphate dehydrogenase-6-phosphogluconolactonase (Plasmodium falciparum 3D7) | PfGluPho enzyme, NADPH resazurin-diaphorase fluorescence | inhibition, % at 20 µM | 350,000 compounds, 0.78% hits;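 active means inhibition reaching at least a set limit at 20 µM in the primary screen, cut at about 59% in these data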;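 further: 0% = DMSO wells with substrate and 100% = DMSO wells lacking glucose-6-phosphate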
PGE2 EP2 inh: human EP2 receptor antagonists, primary screen, TR-FRET cAMP, C6 glioma cells; Prostaglandin E2 receptor EP2 subtype (Homo sapiens), P43116; C6 glioma cells expressing human EP2; cells stimulated with saturating PGE2; inhibition, % at 25 µM; 260,000 compounds, 0.52% hits; AID 1422, 2008;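 active means percent inhibition above 40 after rounding to a whole number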;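 further: rat C6 glioma host cells with rolipram phosphodiesterase inhibitor present; the protocol text gives 20 µM as final concentration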
TbHK1 inh: Trypanosoma brucei hexokinase 1 inhibitors, primary screen, biochemical, G6PDH-coupled NADH absorbance, MLSCN library; hexokinase 1 [Trypanosoma brucei]; recombinant TbHK1, G6PDH-coupled NADH A340; inhibition, % at 10 µM; 220,000 compounds, 0.11% hits; AID 1430, 2008;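 active means inhibition of 50% or more in the single-dose primary screen; inactive means inhibition below 50%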
PHOSPHO1 inh: PubChem AID 1565 | Phosphoethanolamine/phosphocholine phosphatase (Homo sapiens), Q8TCT1 | recombinant PHOSPHO1, absorbance phosphatase assay | inhibition, % at 13.3 µM | 290,000 compounds, 1.1% hits; in the data active means inhibition above about 60%
Target sequence (Q8TCT1 whole entry, looked up): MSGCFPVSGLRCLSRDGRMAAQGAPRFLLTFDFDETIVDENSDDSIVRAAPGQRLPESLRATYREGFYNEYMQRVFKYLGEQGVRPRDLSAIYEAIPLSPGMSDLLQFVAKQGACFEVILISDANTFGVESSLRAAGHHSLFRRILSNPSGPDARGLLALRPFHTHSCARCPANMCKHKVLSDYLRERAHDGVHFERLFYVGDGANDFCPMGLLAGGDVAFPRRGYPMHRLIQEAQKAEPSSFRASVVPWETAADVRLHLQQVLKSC
HKDC1 inhibitor: HKDC1 hexokinase inhibitors, primary screen, biochemical, fluorescence, uHTS; Q2TB90; recombinant HKDC1, G6PDH/diaphorase resazurin coupled fluorescence; inhibition, % at 20 µM; 340,000 compounds, 0.16% hits;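 active means inhibition above about 35% when tested at 20 µM, limit read from the data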;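 further: plate controls were DMSO wells with enzyme for no effect and DMSO wells lacking enzyme for full effect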
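Incubation: 90 min at room temperature in dark / Material: recombinant HKDC1 (HK5) hexokinase enzyme, produced in-house / Quantity: enzyme 5 µg/mL final / Compound: one dose of 20 µM, 1% DMSO / Reagent: glucose and ATP substrates / Buffer or medium: Tris pH 8.0 buffer with MgCl2, Tween-20, BSA, BME / Technique: resorufin fluorescence at 613 nm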
HKDC1 act conf2: HKDC1 hexokinase activators, confirmation, biochemical, single concentration. shares compounds with HKDC1 inhibitor. AID 504708, 2011. 740 compounds, 14% hits. recombinant HKDC1, G6PDH/diaphorase resazurin fluorescence; stronger effect = lower value. inhibition, % at 20 µM;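 active means inhibition at or below a set negative limit, negative inhibition meaning the enzyme was activated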
PfGluPho conf: PfG6PD inhibitors, hit retest, confirmation, biochemical, fluorescence intensity, single concentration; shares compounds with PfG6PD inh; recombinant PfGluPho, NADPH-diaphorase-resazurin fluorescence; inhibition, % at 20 µM; 2,400 compounds, 34% hits; AID 504753, 2011;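 active means inhibition of at least 50% at 20 µM in any single replicate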;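 further: 0% = DMSO with substrate and 100% = DMSO lacking glucose-6-phosphate substrate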
Diaph ctr 10uM: diaphorase inhibitors and chemical oxidizers, confirmation, counter-screen for P. falciparum G6PD inhibitor project, biochemical, fluorescence intensity, 10 µM NADPH; shares compounds with PfG6PD inh; diaphorase-coupled resazurin reduction, NADPH 10 uM; inhibition, % at 20 µM; 820 compounds, 39% hits; AID 504862, 2011;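 active means average inhibition reaching 50% or more with the compound at 20 µM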;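 further: resorufin red fluorescence formed as diaphorase reduces resazurin using NADPH; 0% = DMSO with enzyme and 100% = DMSO without enzyme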
Diaph ctr 30uM: diaphorase inhibitors and chemical oxidizers, confirmation, counter-screen for P. falciparum G6PD inhibitor project, biochemical, fluorescence intensity, 30 µM NADPH. shares compounds with PfG6PD inh. Diaphorase/resazurin coupled assay, resorufin fluorescence. inhibition, % at 20 µM. 820 compounds, 29% hits. AID 504863, 2011;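 active means inhibition averaging 50% or more, tested at 20 µM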;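 further: 0% = DMSO with enzyme and 100% = DMSO wells lacking diaphorase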
* = called active by the depositor; · = no result given; ! = repeats disagree. Most compounds without a hit are left out; they make up all but 2.5% or so of the library.

SMILES | EP2 modulator | PfG6PD inh | PGE2 EP2 inh | TbHK1 inh | PHOSPHO1 inh | HKDC1 inhibitor | HKDC1 act conf2 | PfGluPho conf | others
COc1cc([N+](=O)[O-])ccc1-c1ccc(/C=C2\C(=O)ON=C2c2ccccc2)o1 | · | 74* | · | · | · | 44* | 25 | -9
CC(=O)c1ccc2c(c1)C1C=CCC1C(C(=O)O)N2 (stereo not given) | 26 | 28 | 13 | 1 | -96 | 34 | 36 | ·
Cc1nnc(NC(=O)c2ccc(S(=O)(=O)N(C)c3ccccc3)cc2)s1 | · | -13 | · | · | · | 0 | · | ·
CC(=O)Nc1ccc(NC2=C/C(=N/S(=O)(=O)c3cccs3)c3ccccc3C2=O)cc1 | -84 | 87* | 39 | -18 | 48 | 44* | 52 | 73* | Diaph ctr 10uM=73*;Diaph ctr 30uM=76*
O=C1C=CC(=O)C(C2=C3C(=O)N(CCc4ccccc4)CC(=O)N3CCC2)=C1 | -53 | 110* | 90* | -1 | 2 | 63* | 71 | 114* | Diaph ctr 10uM=99*;Diaph ctr 30uM=82*
COc1cccc(-n2nnnc2SCC(=O)Nc2nnc(C)s2)c1 | -21 | · | 12 | · | · | · | · | ·
NNC(=O)c1ccc(Oc2cc(Cl)cc(Cl)c2)o1 | -41 | 2 | 22 | 1 | 41 | 0 | · | ·
O=C(COc1ccc(S(=O)(=O)N2CCCC2)cc1)NC1CCCC1 | -14 | · | 14 | · | · | · | · | ·
CCCC[n+]1c2ccccc2cc2ccccc21 | · | 54 | · | · | -64 | 42* | -1 | ·
COc1cc(CN2CCCC(C(=O)c3ccc4c5c(cccc35)CC4)C2)cc(OC)c1O (stereo not given) | -47 | 74* | 5 | -13 | -32 | 34 | 26 | 79* | Diaph ctr 10uM=16;Diaph ctr 30uM=0
O=C(NCc1ccccn1)C(=O)Nc1cc(Cl)cc(Cl)c1 | -42 | · | 12 | · | · | · | · | ·
CC(C)(C)n1nnnc1C(c1cccs1)N(Cc1cccnc1)Cc1ccco1 (stereo not given) | 24 | 8 | 3 | -5 | 14 | 3 | · | ·
C[n+]1c(-c2ccccc2)cc2c(=Cc3ccc([N+](=O)[O-])cc3)c3ccccc3n21 | · | 76* | · | · | · | 36* | 6 | 50* | Diaph ctr 10uM=-16;Diaph ctr 30uM=-5
CCc1ccc2c(c1)C(NC(C)=O)C(=O)N2CCN1CCOCC1 (stereo not given) | · | 20 | · | · | 23 | 80* | 57 | ·
Nc1nnc(-c2ccncc2)s1 | 20 | -8 | 11 | -4 | 25 | 6 | · | ·
CN(C)c1ccc(C=c2c3cc(O)ccc3n3c2cc(-c2ccccc2)[n+]3C)cc1 | · | 83* | · | · | · | 56* | 30 | 89* | Diaph ctr 10uM=35;Diaph ctr 30uM=31
COc1ccc2nc3sc(C(=O)NCc4ccco4)c(N)c3cc2c1 | -65 | · | 21 | · | · | · | · | ·
O=C(Cn1nnc(-c2ccc(NC(=O)c3cccs3)cc2)n1)NC1CCCC1 | 5 | · | 5 | · | · | · | · | ·
Cc1cc(C(=O)Nc2ccc(S(=O)(=O)O)c3ccccc23)c(C)o1 | -30 | · | 9 | · | · | · | · | ·
O=[N+]([O-])c1ccc(N2CCCCC2)cc1N1CCOCC1 | -26 | -1 | · | -7 | 4 | -12 | · | ·
Cc1cc(C)cc(-n2c(N)c(C(=O)Nc3c(C)n(C)n(-c4ccccc4)c3=O)c3nc4ccccc4nc32)c1 | 8 | 14 | 10 | -14 | 1 | 38* | -33 | ·
CCc1ccc2[nH]c(=O)c(CN(Cc3ccc(F)cc3)Cc3nnnn3CC3CCCO3)cc2c1 (stereo not given) | 25 | · | 7 | · | · | · | · | ·
O=S(=O)(Nc1cc(Sc2ncn[nH]2)c(O)c2ccccc12)c1ccccc1 | -62 | 102* | 35 | 6 | 2 | 55* | 48 | 98* | Diaph ctr 10uM=53*;Diaph ctr 30uM=46
O=C(c1c[nH]c(C(=O)C(Cl)(Cl)Cl)c1)c1c(F)cccc1F | · | -1 | · | · | 38 | 38* | 14 | ·
Cc1nc(COC(=O)c2cc(O)c3ccccc3c2O)cs1 | -68 | 92* | 18 | 2 | -106 | 60* | 39 | 55* | Diaph ctr 10uM=-11;Diaph ctr 30uM=-3
SMILES | EP2 modulator | PfG6PD inh | PGE2 EP2 inh | TbHK1 inh | PHOSPHO1 inh | HKDC1 inhibitor | HKDC1 act conf2 | PfGluPho conf | others
O=C(CSc1nnc(COc2cccc3ccccc23)o1)OC1CCCCC1 | 43 | · | 12 | · | · | · | · | ·
O=S(=O)(/C=C/c1ccccc1)NC1CCCCCC1 | 8 | 0 | 5 | 5 | 25 | -10 | · | ·
CC1C(c2ccc(F)cc2)=NOC1C(=O)NCc1nc(-c2ccccc2)no1 (stereo not given) | -27 | · | 7 | · | · | · | · | ·
COc1cc(N=c2ssnc2Cl)cc(OC)c1OC | -40 | 83* | 130* | 23 | -67 | -100 | -46* | 68* | Diaph ctr 10uM=-26;Diaph ctr 30uM=-22
Cc1occc1-c1nn(C2CCN(C(=O)C3CCCO3)CC2)c(=O)o1 (stereo not given) | 13 | · | 6 | · | · | · | · | ·
COc1ccc(N(CC(=O)N2CCC(C)CC2)S(=O)(=O)c2ccccc2)cc1Cl | 41 | · | 12 | · | · | · | · | ·
O=C(COc1ccc(Cl)cc1Cl)N/N=C/c1cccnc1 | · | -1 | · | · | 46 | -5 | · | ·
COc1cccc(C(=O)Nc2ccc(Cl)c(C(F)(F)F)c2)c1 | -51 | 65* | 14 | 4 | -4 | 3 | · | -15
O=C(Nc1ccc2nc(-c3ccco3)c(-c3ccco3)nc2c1)N1CCN(c2ccccn2)CC1 | -23 | 81* | 19 | -3 | 98* | 57* | -13 | 20
CC1=C(C(=O)OC(C)(C)C)C(c2ccc(OCC(N)=O)cc2)C(C#N)=C(N)O1 (stereo not given) | -45 | · | 10 | · | · | · | · | ·
C=CCNc1nc(NCc2ccco2)nc(OCC)n1 | 35 | -5 | 9 | 5 | 20 | -4 | · | ·
CCOc1ccccc1NC(=O)CSc1nnc(C)c(=O)[nH]1 | 10 | · | 12 | · | · | · | · | ·
Cc1cc2cc(CCNC(=O)c3cccc([N+](=O)[O-])c3)c(=O)[nH]c2cc1C | 17 | 9 | 3 | -5 | 0 | 40* | 16 | ·
O=C(Oc1ccccc1/C=C1\Sc2ccccc2C1=O)c1ccco1 | -34 | · | 10 | · | · | · | · | ·
COc1ccc(S(=O)(=O)Nc2ccc(O)c3ccccc23)cc1 | -38 | 40 | 27 | 5 | 10 | 46* | 51 | ·
